Series [1] in a line: melting temperature; fluorescence melt of hairpins on a sequencing array, two-state fit, raised by 9.35 °C to match UV melts. The settings on record: sodium 0.088 M. Put shortly: (§1)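 Folding enthalpy and melting temperature were estimated with bootstrapped two-state fits and combined across four replicates by inverse-variance weighting, with fitted temperatures raised by 9.35 °C to match UV melts. The data were Cy3 fluorescence of library hairpins, with annealed Cy3 and quencher oligos, on a sequenced MiSeq flow cell in 50 mM Na-HEPES pH 8.0, 25 mM NaCl, imaged in 2.5 °C steps up to 60 °C and normalised to pre-quench Cy3 and control constructs.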

Series [2] can be described thus: folding enthalpy; higher = less favourable; fluorescence melt of hairpins on a sequencing array, two-state fit. To be noted: sodium 0.088 M. The essentials:
as §1

As for GAGTAGGAAACTACTC ((((((....)))))), the Tm in series [1] is 51.1 °C. Moreover, the folding enthalpy in series [2] was -30.1 kcal/mol.
On to GAGTAGGCGAAAGCCCTC (((..(((....)))))), for which the Tm in series [1] stood at 35.4 °C. The folding enthalpy in series [2] is -10.8 kcal/mol.
On the same counts, the results for GAGTAGGGAAACCTACTC (((((((....))))))) are 57 °C and -46.6 kcal/mol.
With GAGTAGGGAAACTTACTC (((((.(....).))))), the Tm in series [1] is 35.5 °C. In series [2], the folding enthalpy was -25.6 kcal/mol.
For the sequence GAGTATGCGAAAGCACTC (((..(((....)))))), the Tm in series [1] stood at 38.8 °C. Further, the folding enthalpy in series [2] was -14.9 kcal/mol.
For GAGTATGGAAACATACTC (((((((....))))))), the Tm in series [1] came to 54.4 °C. Besides, the folding enthalpy in series [2] is -37.6 kcal/mol.
Regarding GAGTCACGAAAGTGCCTC (((.(((....))).))), the Tm in series [1] worked out at 50 °C. The folding enthalpy in series [2] is -23.5 kcal/mol.
As for GAGTCACGAAAGTGGCTC (((.(((....))).))), in series [1], the Tm was 64.7 °C. Also, the folding enthalpy in series [2] is -39.4 kcal/mol.
On the same counts, the results for GAGTCCGAAAGGAACTC ((((((....))).))) are 50.7 °C and -27.7 kcal/mol.
For GAGTCCGAAAGGATCCTC ((((((....)))..))), in that order: 34.1 °C and -12.1 kcal/mol.
For GAGTCCGGAAACGGACCC (.(((((....))))).), in that order: 46.2 °C and -9.42 kcal/mol.
Take GAGTCCGGAAACGGGTTC ((..(((....)))..)): the Tm in series [1] is 33.6 °C. Besides, in series [2], the folding enthalpy is -16.1 kcal/mol.
In the case of GAGTCGCCGAAAGGCCTC (((..(((....)))))), the Tm in series [1] amounted to 29.3 °C. Moreover, the folding enthalpy in series [2] is -12.2 kcal/mol.
With GAGTCGGGAAACCGGTTC ((..(((....)))..)), the Tm in series [1] was 32.8 °C. For the same sequence, the folding enthalpy in series [2] was -15.6 kcal/mol.
For GAGTCGGGAAACTGGCTC (((.(.(....).).))), in that order: 43.4 °C and -25.8 kcal/mol.
For the sequence GAGTGAGAAATCACTC ((((((....)))))), in series [1], the Tm was 53.7 °C. Moreover, the folding enthalpy in series [2] was -34.3 kcal/mol.
Regarding GAGTGAGCGAAAGCTCTC (((..(((....)))))), the Tm in series [1] amounted to 32.9 °C. The folding enthalpy in series [2] was -9.01 kcal/mol.
Regarding GAGTGAGGAAACCCACTC (((((.(....).))))), in series [1], the Tm amounted to 44.5 °C. Besides, the folding enthalpy in series [2] was -33.8 kcal/mol.
Consider GAGTGCCGAAAGGCCTC (((.(((....)))))), for which the Tm in series [1] turned out to be 56.8 °C. Also, the folding enthalpy in series [2] is -17.7 kcal/mol.
For GAGTGCGAAAGCAAACTC ((((((....)))..))), in that order: 47.2 °C and -20.8 kcal/mol.
In the case of GAGTGCGAAAGCACCTC ((((((....))).))), the Tm in series [1] amounted to 54.8 °C. In addition, the folding enthalpy in series [2] is -10.3 kcal/mol.
As for GAGTGCGAAAGCATGCTC ((((((....)))..))), the Tm in series [1] was 43.4 °C. Also, the folding enthalpy in series [2] was -15 kcal/mol.
As for GAGTGCGGAAACGCGCTC (((.(((....))).))), in series [1], the Tm stood at 66.1 °C. Further, the folding enthalpy in series [2] is -31.7 kcal/mol.
Turning to GAGTGGGGAAACCCGCTC (((.(((....))).))), the Tm in series [1] was determined as 55.6 °C. The folding enthalpy in series [2] is -35.8 kcal/mol.
On the same counts, the results for GAGTTAGCGAAAGCTCTC (((..(((....)))))) are 35.1 °C and -11.5 kcal/mol.
For GAGTTAGGAAACCAACTC (((((.(....).))))), in that order: 35.4 °C and -32.5 kcal/mol.
For GAGTTAGGAAACTAACCC (.(((((....))))).), in that order: 30.4 °C and -17.4 kcal/mol.
As for GAGTTAGGAAACTAATTC ((.((((....)))).)), the Tm in series [1] was 27.9 °C. For the same sequence, in series [2], the folding enthalpy is -23.9 kcal/mol.
On to GAGTTCCCGAAAGGGCTC (((..(((....)))))), for which the Tm in series [1] stood at 34.1 °C. The folding enthalpy in series [2] was -18.3 kcal/mol.
For GAGTTGAAAAACTC (((((....))))), in that order: 44.7 °C and -22 kcal/mol.
For GAGTTTGGAAACAAATTC ((.((((....)))).)), in that order: 35.8 °C and -28.7 kcal/mol.
Regarding GATAAACGAAAGTTGATC (((.(((....))).))), the Tm in series [1] turned out to be 39.4 °C. The folding enthalpy in series [2] was -23.4 kcal/mol.
For GATAAAGCGAAAGCTATC (((..(((....)))))), in that order: 33.1 °C and -14.2 kcal/mol.
In the case of GATAACCCGAAAGGGATC (((..(((....)))))), the Tm in series [1] is 28.9 °C. Moreover, the folding enthalpy in series [2] is -17.8 kcal/mol.
On to GATAACCGAAAGGTAATC (((.(((....))).))), for which, in series [1], the Tm was 40.2 °C. Further, in series [2], the folding enthalpy was -21.2 kcal/mol.
For GATAACCGAAAGGTATC (((.(((....)))))), in that order: 38.9 °C and -17.4 kcal/mol.
For GATAACGCGAAAGCGATC (((..(((....)))))), in that order: 24.1 °C and -10.2 kcal/mol.
For GATAATGGAAACATTATC (((((((....))))))), in that order: 48.4 °C and -43.9 kcal/mol.
Turning to GATACAGGAAACTGTACC (.(((((....))))).), the Tm in series [1] was determined as 31.1 °C. The folding enthalpy in series [2] is -15.4 kcal/mol.
On the same counts, the results for GATACAGGAAACTGTGTC ((.((((....)))).)) are 44.9 °C and -25.9 kcal/mol.
Consider GATACCCGAAAGGGCATC (((.(((....))).))), for which the Tm in series [1] worked out at 49.5 °C. The folding enthalpy in series [2] was -18.8 kcal/mol.
For GATACCGAAAGGTATATC ((((((....)))..))), in that order: 45.2 °C and -16.3 kcal/mol.
On the same counts, the results for GATACCGAAAGGTCATC ((((((....))).))) are 35.6 °C and -17 kcal/mol.
On the same counts, the results for GATACCGAAAGGTGAATC ((((((....)))..))) are 27.2 °C and -12.6 kcal/mol.
With GATACCGAAAGGTGTATC ((((((....)))..))), the Tm in series [1] was 35.9 °C. Further, the folding enthalpy in series [2] is -14.8 kcal/mol.
On the same counts, the results for GATACCGAAAGGTTAATC ((((((....)))..))) are 25.3 °C and -11.1 kcal/mol.
For the sequence GATACCGAAAGGTTGATC ((((((....)))..))), in series [1], the Tm was determined as 31.4 °C. Moreover, the folding enthalpy in series [2] was -13.6 kcal/mol.
On the same counts, the results for GATACCGGAAACGGTGTC ((.((((....)))).)) are 52.1 °C and -28.8 kcal/mol.
On the same counts, the results for GATACGCGAAAGCGAATC (((.(((....))).))) are 49.4 °C and -21.6 kcal/mol.
For GATACGGGAAACCGCATC (((.(((....))).))), in that order: 41.4 °C and -24.8 kcal/mol.
Consider GATACGGGAAACCGTACC (.(((((....))))).), for which, in series [1], the Tm was 32.1 °C. In series [2], the folding enthalpy is -15.7 kcal/mol.
Consider GATACGGGAAACCGTGTC ((.((((....)))).)), for which, in series [1], the Tm turned out to be 49.2 °C. Further, the folding enthalpy in series [2] was -30.7 kcal/mol.
On the same counts, the results for GATACGGGAAACTGTGTC ((.((.(....).)).)) are 33.6 °C and -20.1 kcal/mol.
As for GATACTGGAAACAGTACC (.(((((....))))).), the Tm in series [1] was found to be 33.1 °C. Besides, the folding enthalpy in series [2] was -15.7 kcal/mol.
Regarding GATAGAGGAAACCCTATC (((((.(....).))))), in series [1], the Tm was 30.8 °C. The folding enthalpy in series [2] was -20.3 kcal/mol.
